Experimental data from ChEMBL document CHEMBL4270576, “Discovery of a benzenesulfonamide-based dual inhibitor of microsomal prostaglandin E2 synthase-1 and 5-lipoxygenase that favorably modulates lipid mediator biosynthesis in inflammation” (Eur J Med Chem, 2018).
Activity calls are given as the source filed them. The rule behind the calls is not given here.

Legend:
[1] = molecular target: T1, Polyunsaturated fatty acid 5-lipoxygenase (Homo sapiens, UniProt P09917); experiment: Inhibition of recombinant human 5-LO expressed in Escherichia coli BL21 (DE3) using arachidonic acid as substrate preincubated for 10 mins followed by CaCl2 and substrate addition measured after 10 mins by RP-HPLC analysis
T1 sequence (P09917 whole entry): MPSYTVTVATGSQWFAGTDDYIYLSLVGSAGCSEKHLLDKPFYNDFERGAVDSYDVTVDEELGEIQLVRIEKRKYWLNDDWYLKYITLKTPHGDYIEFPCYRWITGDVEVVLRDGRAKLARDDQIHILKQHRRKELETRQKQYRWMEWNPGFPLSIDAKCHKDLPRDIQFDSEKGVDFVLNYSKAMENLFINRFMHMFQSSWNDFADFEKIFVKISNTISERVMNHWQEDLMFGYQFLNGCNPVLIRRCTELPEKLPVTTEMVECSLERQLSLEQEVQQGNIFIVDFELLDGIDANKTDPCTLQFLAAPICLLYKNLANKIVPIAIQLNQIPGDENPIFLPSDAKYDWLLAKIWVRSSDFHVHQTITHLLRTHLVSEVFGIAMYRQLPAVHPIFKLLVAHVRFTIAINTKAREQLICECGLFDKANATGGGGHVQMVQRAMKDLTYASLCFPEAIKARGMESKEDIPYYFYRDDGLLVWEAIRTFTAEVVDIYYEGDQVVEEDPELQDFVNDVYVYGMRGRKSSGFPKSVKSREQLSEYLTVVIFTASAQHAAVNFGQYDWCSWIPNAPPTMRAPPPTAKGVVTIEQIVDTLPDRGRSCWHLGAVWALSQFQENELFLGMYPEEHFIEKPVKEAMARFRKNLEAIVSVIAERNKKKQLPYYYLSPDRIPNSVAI
Method in brief: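 Human recombinant 5-LO from E. coli BL21(DE3), ATP-agarose semi-purified (0.5 µg/ml), pre-incubated with compound or 0.1% DMSO at 4 °C. It was pre-warmed 30 s at 37 °C, then started with 2 mM CaCl2 plus 20 µM AA. Stopped after 10 min with ice-cold methanol; products by RP-HPLC. Residual activity at 10 µM; IC50 from 4-5 concentrations; n=3-4.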

[2] = molecular target: T2, Polyunsaturated fatty acid 5-lipoxygenase (Homo sapiens) (UniProt P09917); experiment: Inhibition of 5-LO in human M1 macrophages derived from LPS/IFNgamma-polarized human monocyte derived macrophages assessed as effect on t-LTB4 level at 3 uM preincubated for 15 mins followed by Escherichia coli (O6:K2:H1) challenge for 90 mins by LC-MS/MS analysis; design: scale not given: the % may be the effect or the level left
T2 sequence (whole entry): T1 sequence (P09917 whole entry)
Method in brief: (§1)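 Monocytes differentiated 6 days with GM-CSF (20 ng/ml) in RPMI/10% FCS, then polarized 48 h with LPS 100 ng/ml plus IFN-γ 20 ng/ml (M1). Cells (2 × 10^6) in PBS with 1 mM CaCl2 pre-incubated 15 min at 37 °C with 3 µM compound or 0.1% DMSO, then E. coli O6:K2:H1 (1:50) for 90 min. Methanol with deuterated standards added; SPE; UPLC-MS/MS; expressed as % of vehicle.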

[3] = molecular target: T2, Polyunsaturated fatty acid 5-lipoxygenase (Homo sapiens); experiment: Inhibition of 5-LO in human M1 macrophages derived from LPS/IFNgamma-polarized human monocyte derived macrophages assessed as effect on LTB4 level at 3 uM preincubated for 15 mins followed by Escherichia coli (O6:K2:H1) challenge for 90 mins by LC-MS/MS analysis; design: scale not given: the % may be the effect or the level left; method in brief: as §1
[4] = molecular target: T3, Polyunsaturated fatty acid lipoxygenase ALOX15 (Homo sapiens) (UniProt P16050); experiment: Modulation of 15-LO-mediated 7-HDHA level in human M2 macrophages derived from IL4-polarized human monocyte derived macrophages at 3 uM preincubated for 15 mins followed by Escherichia coli (O6:K2:H1) challenge for 90 mins by LC-MS/MS analysis
T3 sequence (whole entry): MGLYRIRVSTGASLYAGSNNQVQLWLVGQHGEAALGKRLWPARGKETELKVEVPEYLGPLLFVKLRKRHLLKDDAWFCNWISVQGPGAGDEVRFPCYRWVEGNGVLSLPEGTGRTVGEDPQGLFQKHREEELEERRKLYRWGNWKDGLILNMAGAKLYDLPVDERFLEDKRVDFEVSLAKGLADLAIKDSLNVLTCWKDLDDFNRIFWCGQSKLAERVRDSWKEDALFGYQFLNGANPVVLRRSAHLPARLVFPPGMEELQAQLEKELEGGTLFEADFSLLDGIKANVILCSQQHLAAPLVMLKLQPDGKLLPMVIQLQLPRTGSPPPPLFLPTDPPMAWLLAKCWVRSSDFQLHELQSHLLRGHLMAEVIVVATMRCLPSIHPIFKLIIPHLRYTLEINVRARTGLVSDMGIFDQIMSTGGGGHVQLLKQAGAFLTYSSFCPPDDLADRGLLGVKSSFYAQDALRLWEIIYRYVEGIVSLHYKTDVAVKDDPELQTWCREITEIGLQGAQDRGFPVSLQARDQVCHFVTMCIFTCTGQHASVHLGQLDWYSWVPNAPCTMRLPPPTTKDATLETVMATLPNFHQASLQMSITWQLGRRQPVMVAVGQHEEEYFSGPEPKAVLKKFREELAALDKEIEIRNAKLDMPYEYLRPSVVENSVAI
Method in brief: (§2)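 Monocytes differentiated 6 days with M-CSF (20 ng/ml), then polarized 48 h with IL-4 20 ng/ml (M2). Cells (2 × 10^6) in PBS/1 mM CaCl2 pre-incubated 15 min at 37 °C with 3 µM compound or 0.1% DMSO, then challenged with E. coli O6:K2:H1 (1:50) for 90 min. Lipid mediators extracted by SPE with deuterated internal standards and quantified by UPLC-MS/MS as % of vehicle.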

[5] = organism: Homo sapiens; experiment: Modulation of LO-mediated RvD5 level in human M2 macrophages derived from IL4-polarized human monocyte derived macrophages at 3 uM preincubated for 15 mins followed by Escherichia coli (O6:K2:H1) challenge for 90 mins by LC-MS/MS analysis; method in brief: as §2
[6] = test system: Mus musculus; experiment: Antiinflammatory activity in zymosan induced CD-1 mouse model of inflammation assessed as reduction in LTB4 levels in air pouch at 10 mg/kg, ip preincubated for 30 mins followed by zymosan challenge and measured after 4 hrs by ELISA; format: functional, organism-based
Method in brief: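 Air pouch formed by s.c. injection of 2.5 mL sterile air in CD-1 mice; on day 6, 10 mg/kg i.p. (2% DMSO/saline) given 30 min before 1 ml 1% w/v zymosan into the pouch. After 4 h, exudate collected with 1 ml saline and centrifuged; leukocytes counted in Burker chamber; LTB4 in supernatant by ELISA (ng/mL). n=6 mice per group.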

[7] = test system: Macrophage cell line; experiment: Modulation of 13-HDHA level in human M2 macrophages derived from IL4-polarized human monocyte derived macrophages at 3 uM preincubated for 15 mins followed by Escherichia coli (O6:K2:H1) challenge for 90 mins by LC-MS/MS analysis; format: functional; method in brief: as §2
[8] = molecular target: T2, Polyunsaturated fatty acid 5-lipoxygenase (Homo sapiens); experiment: Ratio of IC50 for recombinant human 5-LO to IC50 for 5-LO in human neutrophils

## O=C(O)c1ccc(N(Cc2cccc(OCc3ccccc3)c2)S(=O)(=O)c2ccc(-c3ccccc3)cc2)cc1
[1]
  IC50: 2.3 µM
[2]
  Activity: 17%
[3]
  Activity: 11%
[4]
  Activity: 107%
[5]
  Activity: 134%
[6]
  Activity: Active
[7]
  Activity: 127%
[8]
  Ratio IC50: 8
